Laboratory results from ChEMBL document CHEMBL4184268, “Design, synthesis, and biological evaluation of inhibitors of the NADPH oxidase, Nox4” (Bioorg Med Chem, 2018).
pIC50: −log10 of the molar value. The source made the active and inactive calls. The rule behind the calls is not given here.

Columns and labels:
[1] = Effect on hypoxanthine/xanthine oxidase-induced superoxide radical scavenging activity up to 100 uM incubated for 1 min measured for 15 mins by cytochrome C assay; format: functional
Outline: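 Superoxide from hypoxanthine (100 μM)/xanthine oxidase in PBS with catalase (200 U/mL), compound 1–100 μM, detected by cytochrome C (46 μM) reduction at 550 nm. After 1 min stabilization, read kinetically 1/min for 15 min. Linear slope gave % scavenging. SOD (575 U/mL) as positive control. Means ± SEM of 4 experiments, ANOVA/Dunnett.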

[2] = Effect on hydrogen peroxide radical scavenging activity up to 100 uM measured after 5 mins by Amplex Red assay; format: functional
Outline: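 Cell-free H2O2 consumption. Exogenous H2O2 incubated 5 min with compound (1–100 μM) in reaction buffer. Amplex Red/horseradish peroxidase then added for 30 min at room temperature in the dark. Resorufin read at ex 530/em 590 nm. DMSO solvent control. Means ± SEM of 3 independent experiments, one-way ANOVA with Dunnett's test.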

NADPH oxidase 4 = molecular target: T1, NADPH oxidase 4 (Homo sapiens, UniProt Q9NPH5); assay: Inhibition of Nox4 in HASMCs assessed as reduction in TGFbeta-induced increase in smooth muscle alpha actin level pretreated for 30 mins followed by TGFbeta stimulation after 24 hrs by Western blot analysis
T1 sequence (Q9NPH5 whole entry): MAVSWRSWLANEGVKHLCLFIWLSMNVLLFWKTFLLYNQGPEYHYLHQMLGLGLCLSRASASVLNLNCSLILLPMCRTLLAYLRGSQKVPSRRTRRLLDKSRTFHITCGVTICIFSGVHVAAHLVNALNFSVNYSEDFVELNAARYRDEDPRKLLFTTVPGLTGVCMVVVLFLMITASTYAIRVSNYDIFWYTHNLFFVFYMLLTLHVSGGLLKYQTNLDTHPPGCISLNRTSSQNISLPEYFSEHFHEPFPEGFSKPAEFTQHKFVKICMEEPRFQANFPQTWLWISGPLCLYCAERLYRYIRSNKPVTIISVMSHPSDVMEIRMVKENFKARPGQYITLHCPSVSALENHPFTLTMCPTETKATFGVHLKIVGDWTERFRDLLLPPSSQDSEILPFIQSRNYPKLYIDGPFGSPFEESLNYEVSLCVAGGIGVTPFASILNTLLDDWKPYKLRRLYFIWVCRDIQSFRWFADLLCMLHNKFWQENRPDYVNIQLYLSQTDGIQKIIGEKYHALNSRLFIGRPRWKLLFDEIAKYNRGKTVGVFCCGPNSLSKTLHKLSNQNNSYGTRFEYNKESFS
Outline: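 HASMs (<passage 10) at 80% confluence, serum-reduced (0.1% FBS) 24 h, pretreated 30 min with compound (1–100 μM), then TGF-β 2 ng/ml for 24 h. Lysates blotted for α-SMA normalized to β-tubulin, ECL detection. TGF-β alone set as 100%. IC50 by non-linear regression, means ± SEM from 3–4 independent experiments.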

HASMC = assay: Effect on TGFbeta-induced Nox4 mRNA expression in HASMCs at 1 to 100 uM pretreated for 30 mins followed by TGFbeta addition measured after 24 hrs by qPCR analysis; format: functional, cell-based; conditions: Homo sapiens
[3] = Cytotoxicity against HASMCs assessed as cell viability at 100 uM after 24 hrs by calcein/AM/ethidium homodimer-1 staining based fluorescence microscopic analysis relative to control; conditions: human, HASMC cells; read-out: Activity
Outline: (§1)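 HASMs (before passage 10) grown to 80% confluence, then serum-reduced (0.1% FBS) for 24 h. Cells were pretreated with compound for 30 min, then given TGF-β (2 ng/ml) for 24 h. Stained with calcein/AM (2 μM) and ethidium homodimer-1 (4 μM) for 10 min at room temperature, read by fluorescence microscopy. Controls: untreated cells as negative, 70% ethanol for 30 min as positive.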

[4] = Cytotoxicity against HASMCs assessed as cell viability at 10 uM after 24 hrs by calcein/AM/ethidium homodimer-1 staining based fluorescence microscopic analysis relative to control; conditions: human, HASMC cells; read-out: Activity; outline: as §1

| pIC50 (NADPH oxidase 4) | SMILES | Activity [1] | Activity [2] | Activity (HASMC) | viability at 24 h, 100 µM [3] | viability at 24 h, 10 µM [4] |
| --- | --- | --- | --- | --- | --- | --- |
| 4.57 | COc1ccc(S(=O)(=O)N2CCCN(c3ccc(C(F)(F)F)cc3)C2=O)cc1 | inactive | inactive | inactive | 92% |  |
| 5.43 | O=C1N(c2ccc(C(F)(F)F)cc2)CCCN1S(=O)(=O)c1ccc(F)cc1 | inactive | inactive | inactive | 100% |  |
| 6.30 | COc1ccc(S(=O)(=O)N2CCN(c3ccc(C(F)(F)F)cc3)C2=O)cc1 | inactive | inactive | inactive |  | 97% |
